# PfG6PD inh – PfG6PD enzyme inhibitors, primary screen, biochemical, fluorescence intensity, uHTS; glucose-6-phosphate dehydrogenase-6-phosphogluconolactonase (Plasmodium falciparum 3D7); PfGluPho enzyme, NADPH resazurin-diaphorase fluorescence; inhibition, % at 20 µM; hit rate 0.78% among 350,000;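 active means inhibition reaching at least a set limit at 20 µM in the primary screen, cut at about 59% in these data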;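 further: 0% = DMSO wells with substrate and 100% = DMSO wells lacking glucose-6-phosphate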
# M18AAP inhibitor – PfM18AAP inhibitors, malaria aminopeptidase, primary screen, biochemical, QFRET, recombinant enzyme | M18 aspartyl aminopeptidase (Plasmodium falciparum 3D7) | inhibition, % at 7.35 µM | hit rate 1.2% among 290,000 | H-Glu-NHMec fluorogenic cleavage;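 active means inhibition above the campaign mean inhibition over all tested compounds plus 3 SD, cut at about 28% in these data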;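 further: 0% = plate median of test compound wells and 100% = 2 mM ZnCl2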
# UBC13 inh – UBC13 polyubiquitin chain formation inhibitors, primary screen, biochemical, TR-FRET, uHTS. AID 485273, 2010. hit rate 0.47% among 330,000. Ubiquitin-conjugating enzyme E2 N (Homo sapiens), P61088. inhibition, % at 20 µM; in the data active means inhibition above about 45%, passing the limit was not always enough
# Target sequence (P61088 whole entry, looked up): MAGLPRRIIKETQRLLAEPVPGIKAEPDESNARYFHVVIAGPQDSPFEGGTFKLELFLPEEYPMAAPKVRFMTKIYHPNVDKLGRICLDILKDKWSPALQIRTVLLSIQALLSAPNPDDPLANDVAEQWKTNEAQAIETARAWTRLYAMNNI
# ZTA counter – counter-screen for EBNA-1 inhibitors: inhibitors of Epstein-Barr virus ZTA; AID 2234; P03206; inhibition, % at 11 µM; hit rate 0.15% among 320,000; ZTA-DNA binding, fluorescence polarization; in the data active means inhibition above about 33%
# Target sequence (P03206 whole entry, looked up): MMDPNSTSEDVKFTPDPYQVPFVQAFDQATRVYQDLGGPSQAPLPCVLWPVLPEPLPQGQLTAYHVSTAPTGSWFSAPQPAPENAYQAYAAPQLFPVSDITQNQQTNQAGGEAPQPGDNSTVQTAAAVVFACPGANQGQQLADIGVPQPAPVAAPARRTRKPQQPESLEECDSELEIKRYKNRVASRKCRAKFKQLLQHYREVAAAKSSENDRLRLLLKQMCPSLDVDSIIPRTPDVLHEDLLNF
# EBNA-1 inhibitor – EBNA-1 DNA-binding inhibitors, primary screen, biochemical, fluorescence polarization; hit rate 0.34% among 300,000; inhibition, % at 14.8 µM; AID 1950, 2009; in the data active means inhibition above about 28%
# Apaf-1 inh – inhibitors of human Apaf-1 apoptosome, primary screen, biochemical, DEVD-Rh110 fluorescence, uHTS | AID 489030, 2010 | reconstituted apoptosome caspase-3 activity | hit rate 0.71% among 330,000 | inhibition, % at 20 µM | Apoptotic protease-activating factor 1 (Homo sapiens), O14727; active means inhibition of at least 40% at 20 µM;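 further: plate controls were DMSO wells for no effect and DEVD-CHO caspase inhibitor wells for full effect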
#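 Material: reconstituted apoptosome with Apaf-1, cytochrome c, caspase-9, procaspase-3, dATP; medium: pH 7.5 Hepes buffer with CHAPS, BSA, DTT; also added: cytochrome c and DEVD-Rh110 substrate; timing: 30 min plus 50 min, RT; signal: Rh110 fluorescence intensity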
# Apaf-1 inh conf2 – Apaf-1 inhibitors, single-dose retest, confirmation, biochemical, fluorescence, DEVD-Rh110, 20 µM; shares compounds with Apaf-1 inh; reconstituted apoptosome, caspase-3 DEVD-Rh110 fluorescence; hit rate 25% among 1,800; inhibition, % at 20 µM;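 active means mean inhibition of at least 40% at 20 µM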;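 further: plate controls were DMSO wells for no effect and DEVD-CHO caspase inhibitor control wells for full effect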
# Rh110 interf inh – Rh110 fluorescence interference by putative Apaf-1 inhibitors, confirmation, artefact control for Apaf-1 inhibitor project, biochemical, 20 µM; shares compounds with Apaf-1 inh; quenched caspase reaction; activation (fluorescence interference), % at 20 µM; 1,800 tested, under 10 active;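 active means signal rise of 40% or more at 20 µM, treated as a fluorescence artifact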
# Apaf1 inh interf – fluorescence interference of Apaf-1 inhibitor hits, dose response, artefact control for Apaf-1 inhibitor project. shares compounds with Apaf-1 inh. fluorescence interference counterscreen, Apaf-1 assay format. IC50, µM. 460 tested, under 10 active; call rule not given here
# Numbers without * were called inactive; . = not tested or not shown. Rows were chosen to be rich in hits. Some 2.9% of all compounds tested hit in one or more screens of this group.
SMILES,PfG6PD inh,M18AAP inhibitor,UBC13 inh,ZTA counter,EBNA-1 inhibitor,Apaf-1 inh,Apaf-1 inh conf2,Rh110 interf inh,others
COc1ccc(CN2CCc3ccccc3C2)c(OC)c1,-1,-1,0,7,-1,-10,.,.,
CCOC(=O)/C(N=Nc1sc(C(=O)OCC)c(C)c1C(=O)OCC)=C(\C)O,.,3,6,4,-11,2,.,.,
O=C(NCc1cccs1)c1cccc(S(=O)(=O)N2CCCCC2)c1,5,0,9,-2,0,55*,15,5,
CC1(C)Cc2c(sc(NC(=O)/C=C/C(=O)O)c2C#N)CO1,5,-14,7,-5,5,-13,.,.,
CCC1Nc2ncnc(N3CCCCC3)c2N(Cc2ccc(OC)cc2)C1=O (stereo unspecified),2,.,11,.,.,8,.,.,
OCC[C@H]1C[C@@H](O)[C@H](O)[C@]2(CCCCO2)O1,-1,.,-4,-17,-7,-4,.,.,
COc1cc(OC)c(NC2=CC(=O)C(=O)c3ccccc32)cc1Cl,6,2,-328,-10,-4,92*,92*,9,Apaf1 inh interf=>100
CCc1nc2ccc(C(=O)NCCc3ccc(OC)cc3)cc2nc1CC,5,-2,-7,8,7,10,.,.,
O=C(C1CC(=O)N(C2CCCC2)C1)N1CCN(c2cccc(Cl)c2)CC1 (stereo unspecified),7,-6,-2,7,9,7,.,.,
O=C(NCc1ccccn1)c1nc(Cn2cc([N+](=O)[O-])cn2)no1,-6,15,7,22,2,-2,.,.,
COc1ccc(NC(=S)Nc2cccc3cnccc23)cc1,27,2,-29,-11,5,95*,17,-3,
O=C(NC1=C(Nc2ccc(F)cc2)C(=O)c2ccccc2C1=O)c1ccc(Cl)cc1,44,0,-122,13,2,70*,68*,2,Apaf1 inh interf=>100
CC(C)[C@H]1COCCS(=O)(=O)N1Cc1ccccc1-c1ccc(F)cc1,30,.,.,.,.,25,.,.,
COc1ccc2c(-c3ccc(OCCN4CCCCC4)cc3)c(-c3ccccc3OC)sc2c1,22,.,.,.,.,60*,9,11,
CCOC(=O)C1CCCN(C(=O)Nc2c(-c3ccccc3)noc2C)C1 (stereo unspecified),-6,-11,4,0,-10,-6,.,.,
COc1ccc(-c2cc(=O)c3c(O)c(OC)c(O)cc3o2)cc1,23,3,3,-7,-6,12,.,.,
S=C(NCc1ccc2c(c1)OCO2)Nc1ccc2nsnc2c1,32,7,-4,6,-16,62*,8,2,
CCN1C(=O)[C@H]2[C@@H](c3ccc(C)cc3)N[C@]3(CCCN(Cc4ccc(F)cc4)C3=O)[C@H]2C1=O,-3,.,.,.,.,.,.,.,
Cc1ccc(NS(=O)(=O)c2ccc(N3CCN(c4ccc(O)cc4)CC3)c([N+](=O)[O-])c2)c(C)c1,42,27,-13,-10,-4,16,.,.,
CCC(=O)Nc1ccc(S(=O)(=O)NC[C@H]2O[C@@H](n3cc(C)c(=O)[nH]c3=O)C[C@@H]2O)cc1,8,.,.,.,.,.,.,.,
CCn1c(SCC(=O)Nc2cc(C)on2)nc2c(c1=O)SC(C)C2 (stereo unspecified),-20,4,-7,-16,-4,-21,.,.,
CCOC(=O)N1CCC(=NNc2ncc(C(F)(F)F)cc2Cl)CC1,-2,12,6,16,-4,-19,.,.,
CC1(C)CC(=O)C(C=Nc2ccc(O)c(N=CC3=C(O)CC(C)(C)CC3=O)c2)=C(O)C1,26,23,-24,-14,2,47*,17,1,
O=C(O)/C=C/c1cn(Cc2ccccc2Cl)nc1-c1ccccc1,-8,3,4,-2,9,-17,.,.,
C=CC[C@@H](Cc1ccc(F)cc1)C(=O)OC[C@H]1CCCN1C(=O)[C@@H](CC=C)CC(=O)N[C@H](CO)Cc1ccccc1,-2,.,6,.,.,41*,19,7,
SMILES,PfG6PD inh,M18AAP inhibitor,UBC13 inh,ZTA counter,EBNA-1 inhibitor,Apaf-1 inh,Apaf-1 inh conf2,Rh110 interf inh,others
CC(=O)Nc1ccc2c3c(cccc13)C(=O)N(c1ccccc1)C2=O,0,2,11,2,0,3,.,.,
Cc1ccc(NCc2ccccc2OCc2ccccc2F)cc1,23,2,1,4,-7,12,.,.,
CC[C@H](C)[C@@H]1NC(=O)[C@H]([C@@H](C)CC)NC(=O)[C@@H](CC(C)C)NC(=O)[C@H](Cc2ccccc2)NC(=O)[C@H](Cc2ccccc2)NC(=O)[C@@H]2CCCN2C(=O)[C@@H]2CCCN2C(=O)[C@H](C(C)C)NC(=O)[C@H](CC(C)C)NC1=O,8,.,-7,.,.,54*,19,10,
CC1=NN(c2ccc(Cl)cc2)C(=O)C1C(c1ccccc1O)c1c(C)[nH]n(-c2ccc(Cl)cc2)c1=O (stereo unspecified),-68,8,-14,-18,-11,97*,42*,4,Apaf1 inh interf=>100
NC1(C#Cc2ccc3c(=O)c4ccccc4sc3c2)CCCCC1,-3,.,37,.,.,60*,23,1,
COc1ccc(/C=C/C(=O)c2ccc3c(c2)OCCO3)cc1[N+](=O)[O-],5,-7,9,-3,-1,12,.,.,
COc1ccc2sc(-c3ccccc3OC)c(-c3ccc(OCCN(C)C)cc3)c2c1,13,.,.,.,.,65*,18,13,
CN(C)c1cccc2c1c(NC(=O)Nc1ccccc1)nn2C,39,4,1,8,7,82*,6,7,
COc1cc(NC(C)CCCN)c2ncccc2c1Oc1ccccc1 (stereo unspecified),50,12,1,2,3,70*,32,2,
O=C(NNC(=S)NC(=O)c1cccc([N+](=O)[O-])c1)c1ccc(Br)cc1,-43,14,-19,-13,-3,19,.,.,
CNc1n[nH]c(-c2ccccc2)n1,-2,.,.,.,.,.,.,.,
Cc1cc([N+](=O)[O-])c(C)cc1-c1ccc(/C=N/NC(=O)c2cccnc2)o1,54,18,-67,-2,7,55*,38,5,
CC(=O)c1cccc(-c2ccc3c(=O)[nH]c(Nc4ccccc4)cc3c2)c1,-28,.,-110,-3,11,96*,88*,8,
C[C@@H]1CN([C@H](C)CO)C(=O)Cc2cc(NS(=O)(=O)c3ccc(Cl)cc3)ccc2O[C@H]1CN(C)Cc1ccc(C(F)(F)F)cc1,25,.,30,.,.,41*,27,9,
